Experimental findings from ChEMBL document CHEMBL3044834, “Novel protoporphyrinogen oxidase inhibitors: 3H-pyrazolo[3,4-d][1,2,3]triazin-4-one derivatives” (J Agric Food Chem, 2008) are described below.

Holding throughout (type): functional
Experiment [1] relates to Digitaria sanguinalis. The experiment in a line: Herbicidal activity against Digitaria sanguinalis (hairy crabgrass) assessed as inhibition of fresh weed plant weight at 1500 g/ha using pre-emergence treatment protocol.
The subject of experiment [2] is Echinochloa crus-galli. Description: Herbicidal activity against Echinochloa crus-galli (barnyard grass) assessed as inhibition of fresh weed plant weight at 1500 g/ha using post-emergence treatment protocol. Put shortly: (§1)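 Test compounds made up as emulsions by dissolving in 100 µL N,N-dimethylformamide, then adding a little Tween 20 and water. For post-emergence, weed seedlings at one leaf and one stem were sprayed at the same rates as the pre-emergence test. Fresh weight was recorded 15 days after treatment and expressed as percent inhibition versus controls. All treatments were run in triplicate.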

The subject of experiment [3] is Brassica rapa subsp. oleifera. Description: Herbicidal activity against Brassica rapa subsp. oleifera assessed as inhibition of fresh weed plant weight at 1500 g/ha using pre-emergence treatment protocol.
Experiment [4] deals with Brassica rapa subsp. oleifera. Description: Herbicidal activity against Brassica rapa subsp. oleifera assessed as inhibition of fresh weed plant weight at 1500 g/ha using post-emergence treatment protocol. Put shortly: as §1
Experiment [5] deals with Amaranthus retroflexus. The experiment in a line: Herbicidal activity against Amaranthus retroflexus assessed as inhibition of fresh weed plant weight at 1500 g/ha using post-emergence treatment protocol. In a few lines:
as §1

The subject of experiment [6] is Echinochloa crus-galli. The experiment in a line: Herbicidal activity against Echinochloa crus-galli (barnyard grass) assessed as inhibition of fresh weed plant weight at 1500 g/ha using pre-emergence treatment protocol.
Experiment [7] relates to Digitaria sanguinalis. The experiment in a line: Herbicidal activity against Digitaria sanguinalis (hairy crabgrass) assessed as inhibition of fresh weed plant weight at 1500 g/ha using post-emergence treatment protocol. In a few lines: as §1
Experiment [8] has as its system Amaranthus retroflexus. Description: Herbicidal activity against Amaranthus retroflexus assessed as inhibition of fresh weed plant weight at 1500 g/ha using pre-emergence treatment protocol.

What is called inhibition is how much of the control response was suppressed. On to `CCOc1cc(-n2nnc3c(cnn3C)c2=O)c(F)cc1Cl`, for which the inhibition at 1500 g/ha in the experiment on Digitaria sanguinalis [1] turned out to be 0%; with Echinochloa crus-galli [2], 20.2%; in experiment [3] it was 29.8%; in experiment [4] it was 21.5%; in the experiment with Amaranthus retroflexus [5] it was 70.6%; in the experiment with Echinochloa crus-galli [6] it was 12.4%. Besides, the inhibition at 1500 g/ha with Digitaria sanguinalis [7] and in the experiment with Amaranthus retroflexus [8] was 0% each time.

Consider `CCCCOc1cc(-n2nnc3c(cnn3C)c2=O)c(F)cc1Cl`, for which the inhibition at 1500 g/ha in the experiment with Digitaria sanguinalis [1] is 0%; in the experiment on Echinochloa crus-galli [2], 0%; in experiment [3], 4.8%; in experiment [4], 16.1%; in the experiment with Amaranthus retroflexus [5] it was 16.6%; in the experiment with Echinochloa crus-galli [6], 0%. Moreover, the inhibition at 1500 g/ha in the experiment on Digitaria sanguinalis [7] and in the experiment on Amaranthus retroflexus [8] was 0% in each case.

Turning to `CCCCCOc1cc(-n2nnc3c(cnn3C)c2=O)c(F)cc1Cl`, the inhibition at 1500 g/ha stood at 0% in the experiment with Digitaria sanguinalis [1]; 15.3% in the experiment on Echinochloa crus-galli [2]; 13.9% in experiment [3]; 6.1% in experiment [4]; 23.2% in the experiment on Amaranthus retroflexus [5]; 1.1% in the experiment with Echinochloa crus-galli [6]. In addition, the inhibition at 1500 g/ha with Digitaria sanguinalis [7] and in the experiment on Amaranthus retroflexus [8] was 0% each time.

Turning to `Cn1ncc2c(=O)n(-c3cc(OC/C=C/Cl)c(Cl)cc3F)nnc21`, the inhibition at 1500 g/ha in the experiment with Digitaria sanguinalis [1] amounted to 1.4%; with Echinochloa crus-galli [2] it was 11.1%; in experiment [3] it was 0%; in experiment [4], 2.9%; in the experiment on Amaranthus retroflexus [5], 14%; in the experiment with Echinochloa crus-galli [6], 9.7%. For the same molecule, the inhibition at 1500 g/ha in the experiment with Digitaria sanguinalis [7] and in the experiment on Amaranthus retroflexus [8] was 0% each time.

In the case of `C=C(Cl)COc1cc(-n2nnc3c(cnn3C)c2=O)c(F)cc1Cl`, the inhibition at 1500 g/ha with Digitaria sanguinalis [1] is 0%; with Echinochloa crus-galli [2], 31.1%; in experiment [3] it was 0%; in experiment [4], 0%; in the experiment on Amaranthus retroflexus [5], 54.1%; in the experiment with Echinochloa crus-galli [6], 15.9%. The inhibition at 1500 g/ha in the experiment on Digitaria sanguinalis [7] was 0%; in the experiment on Amaranthus retroflexus [8], 11%.

Consider `Cn1ncc2c(=O)n(-c3cc(OCC#N)c(Cl)cc3F)nnc21`, for which the inhibition at 1500 g/ha in the experiment on Digitaria sanguinalis [1] was found to be 2.3%; with Echinochloa crus-galli [2], 32.6%; in experiment [3], 0%; in experiment [4] it was 31.3%; with Amaranthus retroflexus [5] it was 100%; with Echinochloa crus-galli [6], 17.5%. The figures for the inhibition at 1500 g/ha in the experiment with Digitaria sanguinalis [7] and in the experiment with Amaranthus retroflexus [8] were 0% and 40.5%, respectively.

In the case of `COCCOCOc1cc(-n2nnc3c(cnn3C)c2=O)c(F)cc1Cl`, the inhibition at 1500 g/ha in the experiment on Digitaria sanguinalis [1] was 2.3%; in the experiment on Echinochloa crus-galli [2], 43.6%; in experiment [3], 0%; in experiment [4] it was 28%; in the experiment on Amaranthus retroflexus [5] it was 74.9%; in the experiment with Echinochloa crus-galli [6], 5.6%. The inhibition at 1500 g/ha in the experiment with Digitaria sanguinalis [7] was found to be 0%; in the experiment with Amaranthus retroflexus [8] it was 51.8%.

With `Cn1ncc2c(=O)n(-c3cc(O)c(Cl)cc3F)nnc21`, the inhibition at 1500 g/ha in the experiment with Digitaria sanguinalis [1] came out at 0%; in the experiment with Echinochloa crus-galli [2] it was 13.2%; in experiment [3], 0%; in experiment [4] it was 27.9%; with Amaranthus retroflexus [5] it was 25.1%; in the experiment with Echinochloa crus-galli [6], 3.5%. The results for the inhibition at 1500 g/ha in the experiment with Digitaria sanguinalis [7] and in the experiment on Amaranthus retroflexus [8] were 9.2% and 23.7%, respectively.

For `COc1cc(-n2nnc3c(cnn3C)c2=O)c(F)cc1Cl`, the inhibition at 1500 g/ha is 0% with Digitaria sanguinalis [1]; 1% in the experiment on Echinochloa crus-galli [2]; 0% in experiment [3]; 28.3% in experiment [4]; 37.5% in the experiment with Amaranthus retroflexus [5]; 11.3% with Echinochloa crus-galli [6]. The inhibition at 1500 g/ha in the experiment with Digitaria sanguinalis [7] was 20.6%; with Amaranthus retroflexus [8], 40.5%.
